TRPML3 ag: activates the human TRPML3 channel | HEK293 TRPML3-YFP, Fluo-8 calcium fluorescence; 100% = the carbachol control signal | activation, % at 3 µM | hit rate 0.29% among 220,000;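 active = activation above its plate's cutoff, the mean activation of the plate's test wells plus 3 SD, cut at about 12% in these data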
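Material: TRPML3-YFP stable HEK293 cells | Dosing: One concentration, 3 µM nominal, 0.3% DMSO | Timing: 125 s total fluorescence read per well | Technique: Fluo-8 calcium dye fluorescence, ex 470-495, em 515-575 nm | Measure: Percent activation from peak-to-basal fluorescence ratio, scaled between DMSO and carbachol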
CRFBP-R2 agonist: CRF-BP/CRF-R2 complex agonism | AID 588473 | hit rate 0.46% among 350,000 | HEK293 CRF-R2/CRF-BP, calcium dye fluorescence (FLIPR); percent of saturating CRF peptide response | activation, % at 13.2 µM;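 active = activation of at least 50%, plus an integration ratio under a set limit after plate pattern correction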
zfTRPN1 agonist: agonists of zebrafish TRPN1 channel; AID 1424; activation, % at 3 µM; hit rate 0.18% among 220,000; HEK293 zebrafish TRPN1-YFP, Fluo-8 calcium fluorescence; 100% = response to 87 µM carbachol;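 active = activation above its plate's cutoff, the mean activation of test wells on that plate plus 3 SD, cut at about 19% in these data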
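Control set: carbachol 87 µM as high control, DMSO as low control; system: HEK293 stable line with zebrafish TRPN1-YFP; read-out: % activation versus carbachol response; detection: intracellular calcium fluorescence with Fluo-8; doses: single test compound dose, 3 µM nominal, 0.3% DMSO; schedule: dye 1 h 37 °C plus 30 min RT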
OXTR potentiate: human OXTR potentiation. P30559. CHO-OTR cells, Fluo-8 calcium fluorescence, potentiator mode; 0% = oxytocin EC15, 100% = EC100. activation, % at 3 µM. hit rate 0.061% among 320,000. AID 2445;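 active = activation above that plate's cutoff, the mean activation of tested compounds plus 3 SD, cut at about 6.6% in these data, passing the limit was not always enough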
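assay system = CHO-OTR cells, human receptor | schedule = compound 6 min at room temperature before oxytocin, 100 s read | detection = Fluo-8 intracellular calcium fluorescence, ex 470-495, em 515-575 nm | evaluation = normalized max/min fluorescence ratio, % activation | control set = EC15 oxytocin alone as 0%, 75 nM oxytocin (EC100) as 100%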
V1aR counter: V1a receptor agonism, counter-screen for OXTR agonists. activation, % at 3 µM. CHO-V1R cells, Fluo-8 calcium fluorescence, agonist mode; 0% DMSO, 100% 3 nM vasopressin. P37288. hit rate 0.25% among 320,000;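 active = activation above the mean activation of all tested compounds plus 3 SD, per screening run, cut at about 20% in these data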;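 also: signal is peak over basal fluorescence ratio across a 100 second FLIPR read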
Target sequence (P37288 whole entry, looked up): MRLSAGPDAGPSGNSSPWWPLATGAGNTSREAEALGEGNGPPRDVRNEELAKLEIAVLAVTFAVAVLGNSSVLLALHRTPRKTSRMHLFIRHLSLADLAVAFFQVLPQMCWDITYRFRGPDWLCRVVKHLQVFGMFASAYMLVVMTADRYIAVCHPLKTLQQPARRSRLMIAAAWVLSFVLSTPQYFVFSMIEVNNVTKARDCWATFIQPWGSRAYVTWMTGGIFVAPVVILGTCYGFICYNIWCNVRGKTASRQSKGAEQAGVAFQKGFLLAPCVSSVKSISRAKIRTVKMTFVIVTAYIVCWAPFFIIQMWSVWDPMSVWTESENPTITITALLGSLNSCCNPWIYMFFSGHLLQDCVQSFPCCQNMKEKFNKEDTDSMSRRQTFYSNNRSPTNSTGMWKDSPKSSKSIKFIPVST
OXTR ag: human OXTR agonism; AID 2435; CHO-OTR cells, Fluo-8 calcium fluorescence; normalized: DMSO 0%, oxytocin 100%; hit rate 0.32% among 320,000; activation, % at 3 µM;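 active = activation above the mean of all tested compounds plus 3 SD, cutoff set per screening run, cut at about 20% in these data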;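 also: peak over basal fluorescence ratio from a 100 s FLIPR kinetic read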
TRPN1 ag 2: zebrafish TRPN1 agonism as TRPML3 agonist counter-screen; shares compounds with TRPML3 ag; HEK293 zebrafish TRPN1-YFP, Fluo-8 calcium fluorescence; scaled: carbachol wells 100%, DMSO wells 0%; activation, % at 3 µM; hit rate 10% among 310; AID 1525;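 active = mean activation over replicates above a set limit taken from the earlier TRPN1 channel primary screen, cut at about 19% in these data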
TRPML3 ag conf: human TRPML3 agonism, confirmation; shares compounds with TRPML3 ag; HEK293 TRPML3-YFP, Fluo-8 calcium fluorescence; 100% set by carbachol, 0% by DMSO; activation, % at 3 µM; hit rate 80% among 310; AID 1526;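 active = activation above a set limit derived from the earlier primary screen, cut at about 12% in these data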
Numbers stand for hits; 0 = inactive; - = no result given. The list is not random: actives were taken first. Their share in the collection is about 0.85%.

SMILES | TRPML3 ag | CRFBP-R2 agonist | zfTRPN1 agonist | OXTR potentiate | V1aR counter | OXTR ag | TRPN1 ag 2 | TRPML3 ag conf
O=C(NC(=S)NNC(=O)c1ccccc1O)c1ccccc1 | - | 0 | - | 0 | 0 | 0 | - | -
Cc1cc(C)c(S(=O)(=O)Nc2ccccc2-c2ccccc2)c(C)c1 | 13 | 0 | 0 | 0 | 0 | 0 | 0 | 45
C=CCn1c(O)c2ccc(C(=O)N=NC(=O)COc3ccccc3F)cc2c1O | - | 0 | - | 0 | 0 | 0 | - | -
CN(C(=O)CSc1nnnn1C)C1(C#N)CCCCC1 | - | 0 | - | 0 | 0 | 0 | - | -
COc1ccc(NC(C)(C)c2nnnn2-c2c(C)cccc2C)cc1 | 21.0 | 0 | 0 | 0 | 0 | 0 | 0 | 0
O=S(=O)(Nc1ccccc1-c1ccccc1)c1ccccc1 | - | 0 | - | - | - | - | - | -
COc1ccc(N2C(=O)C(F)(F)C2c2ccccc2F)cc1 (configuration not stated) | 21 | 0 | 0 | - | - | - | 0 | 34
COc1ccc(N2C(=O)C(F)(F)C2c2cccc(F)c2)cc1 (configuration not stated) | 0 | 0 | 0 | 0 | 0 | 0 | - | -
Cc1ccc(CC(NC(=O)C2CCCCC2)C(=O)O)cc1 (configuration not stated) | - | 0 | - | - | - | - | - | -
Cc1ccc(S(=O)(=O)Nc2ccccc2C(=O)Nc2nc(-c3ccc(F)cc3)cs2)cc1 | 12 | 0 | 0 | 0 | 0 | 0 | 21 | 0
O=C(C1Cc2ccccc2CN1S(=O)(=O)c1ccc(F)cc1)N1CCOCC1 (configuration not stated) | 0 | 0 | 0 | 0 | 0 | 0 | - | -
CCn1c(Oc2ccccc2)nc2c1c(=O)n(C)c(=O)n2C | - | 0 | - | 0 | 0 | 0 | - | -
Cc1nc2c(-c3ccccc3)cnn2c(N)c1-c1ccccc1 | - | 0 | - | - | - | - | - | -
N#C/C(=C\c1cn(CCOc2ccccc2)c2ccccc12)C(=O)NCC1CCCO1 (configuration not stated) | 25 | 0 | 0 | 0 | 0 | 0 | 0 | 0
C[C@H](O)[C@@H]1CN2CCc3c([nH]c4ccc(-c5ccc6c(c5)OCO6)cc34)[C@@H]2C[C@@H]1N(C)C(=O)NC1CCCCC1 | - | 0 | - | - | - | - | - | -
Cc1onc(-c2ccccc2)c1C(=O)N(Cc1ccco1)Cc1cccs1 | 28.7 | 0 | 0 | - | - | - | 0 | 18.9
O=C1NCC(c2ccccc2)C1C(=O)N/N=C/c1ccc(Cl)s1 (configuration not stated) | 15 | 0 | 0 | 0 | 0 | 0 | 20 | 20
O=C1C(Cl)=C(N2CCN(Cc3ccccc3)CC2)C(=O)N1Cc1ccccc1 | 20 | 0 | 0 | 0 | 0 | 0 | 0 | 25
CCCN(C(=O)c1ccccc1Cc1ccccc1)C1CCS(=O)(=O)C1 (configuration not stated) | - | 0 | - | 0 | 0 | 0 | - | -
CCOC(=O)c1c(CSc2ccc(C)cc2)oc2ccc(O)cc12 | 29.9 | 0 | 0 | 0 | 0 | 0 | 0 | 46.1
O=C(COc1ccccc1C(=O)O)Nc1nc2ccc([N+](=O)[O-])cc2s1 | 14.2 | 0 | 0 | 0 | 0 | 0 | 21.9 | 0
CC(S(=O)(=O)c1ccccc1)S(=O)(=O)c1ccccc1 | - | 0 | - | - | - | - | - | -
O=C(Nc1ccc2c(c1)CN(Cc1ccccc1O)CC2)C1CCCO1 (configuration not stated) | - | 0 | - | 0 | 0 | 0 | - | -
Cc1cc(C)c(N2CCN(S(=O)(=O)N3CCCCCC3)CC2)c(C)c1 | 67 | 0 | 0 | 0 | 0 | 0 | 45 | 165
CCOc1ccc(NC(=O)c2ccccc2NS(=O)(=O)c2ccc(F)cc2)c([N+](=O)[O-])c1 | 15 | 0 | 0 | 0 | 0 | 0 | 0 | 34
CCNc1c(NS(=O)(=O)c2ccc([N+](=O)[O-])cc2)c(=O)oc2ccccc12 | - | 0 | - | 0 | 0 | 0 | - | -

Source: PubChem BioAssay (several laboratories)
